Screening data: PubChem BioAssay, several laboratories
Most compounds without a hit are left out; they make up all but 2.1% or so of the library.
CXCR6 block = inhibitors of human CXCR6 receptor | CHO-K1 PathHunter CXCR6 beta-arrestin, luminescence | inhibition, % at 20 µM | actives 0.36% (n = 360,000) | O00574; in the data active = inhibition above about 34%, passing the limit was not always enough;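 also: antagonist mode with CXCL16 agonist at 10 nM final; 0% = 10 nM CXCL16 with DMSO and 100% = unstimulated wells without agonist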
HTR2A ag = agonists of mouse serotonin 5-HT2A receptor (HTR2A). P35363. CHO-K1 mHTR2A beta-arrestin complementation, luminescence; percent of 30 µM serotonin response. activation, % at 7.6 µM. actives 0.66% (n = 360,000). AID 624169;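 active = activation above a run cutoff, the mean activation of all tested compounds plus 3 SD, cut at about 14% in these data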;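 also: 0% = plate median of compound wells and 100% = 30 µM serotonin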
APJ agonist = APJ receptor agonism. P35414. CHO-K1 APJ PathHunter beta-arrestin, luminescence; 0% DMSO wells, 100% apelin. activation, % at 20 µM. actives 0.11% (n = 330,000). AID 2520;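 active = activation more than six SD over the plate average, tested at 20 µM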;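 also: 0% = DMSO alone and 100% = apelin-13 at 10 nM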
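Assay system: engineered CHO-K1 APJ arrestin reporter cells; Amount: 1000 CHO-K1 reporter cells seeded per well; Dosing: one dose, 20 µM compound, 1% DMSO; Times: compound stimulation 90 min at 25 °C, detection 60 min; Measured by: luminescent beta-gal fragment complementation, chemiluminescent substrate; Read-out: APJ–arrestin association signal; Controls: DMSO vs Apelin-13 10 nM.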
CCR6 antagonist = CCR6 (human) receptor antagonism. actives 0.49% (n = 340,000). inhibition, % at 20 µM. AID 493098. P51684. CHO-K1 CCR6 PathHunter beta-arrestin, luminescence, CCL20-stimulated;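 active = compounds whose inhibition of the agonist-driven luminescence signal at 20 µM reaches about 50%, limit read from the data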;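 also: cells stimulated with CCL20 at 14 nM final; plate controls were DMSO with CCL20 for no effect and DMSO without agonist for full effect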
EBI2 block = blocks human EBI2 receptor beta-arrestin signaling; P32249; EBI2 beta-arrestin recruitment, luminescence, 7a,25-OHC stimulated; inhibition, % at 5 µM; actives 0.81% (n = 360,000); AID 651636; in the data active = inhibition above about 38%;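 also: enzyme fragment complementation signal reports receptor beta-arrestin coupling in cells; 0% = agonist plus DMSO wells and 100% = wells without agonist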
Target sequence (P32249 whole entry, looked up, the tested form may be a part): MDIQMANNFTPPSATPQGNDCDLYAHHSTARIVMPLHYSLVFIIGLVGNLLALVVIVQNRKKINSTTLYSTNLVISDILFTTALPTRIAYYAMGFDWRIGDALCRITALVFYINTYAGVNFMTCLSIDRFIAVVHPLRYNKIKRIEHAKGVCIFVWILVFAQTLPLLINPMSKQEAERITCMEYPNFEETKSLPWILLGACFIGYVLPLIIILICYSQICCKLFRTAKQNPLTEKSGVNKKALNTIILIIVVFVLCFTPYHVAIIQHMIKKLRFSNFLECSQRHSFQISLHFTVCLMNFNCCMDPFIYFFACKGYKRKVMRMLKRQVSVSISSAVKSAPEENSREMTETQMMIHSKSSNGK
APJ antagonist = APJ receptor antagonism; P35414; AID 2521; inhibition, % at 20 µM; actives 0.32% (n = 330,000); CHO-K1 APJ beta-arrestin complementation, luminescence;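 active = inhibition above about 40% at 20 µM, limit read from the data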;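 also: cells challenged with 10 nM apelin-13 agonist together with compound; plate controls were apelin-13 plus DMSO wells for no effect and DMSO wells lacking apelin-13 for full effect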
EBI2 conf = EBI2 (human) antagonism, single concentration confirmation. shares compounds with EBI2 block. EBI2 beta-arrestin luminescence, 7a,25-OHC antagonism. inhibition, % at 5 µM. actives 29% (n = 2,400);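 active = inhibition of at least 50%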
EBI2 agonist = EBI2 agonism counter-screen; shares compounds with EBI2 block; EBI2-expressing cells, agonist mode, luminescence, 60 min; 0% vehicle, 100% 7α,25-dihydroxycholesterol control; activation, % at 5 µM; 2,400 tested, under 10 active;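 active = activation of at least 50%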
bGal counter = counter-screen for EBI2 antagonists: E. coli beta-galactosidase inhibition; shares compounds with EBI2 block; purified beta-galactosidase, luminescent Galacton Star, 15 min; inhibition, % at 5 µM; actives 1% (n = 2,400); AID 652176;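 active = replicate-average signal at least 3 plate SD below neutral wells, shown as high inhibition, flagging enzyme-inhibiting false positives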;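 also: 0% = DMSO wells with enzyme and 100% = wells lacking enzyme; higher means stronger loss of beta-gal luminescence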
The depositor's hits bear a star.

COC(=O)C(=Cc1ccc(OCc2ccc([N+](=O)[O-])cc2)c(OC)c1)C(=O)OC was read as CXCR6 block 22, HTR2A ag 1, APJ agonist -5, CCR6 antagonist 40, EBI2 block 57*, APJ antagonist 9, EBI2 conf 67*, EBI2 agonist 1 and bGal counter 3.
Screening COc1cc(NC(=O)CSCc2cnn(-c3ccccc3)c2-n2cccc2)cc(OC)c1 returned CXCR6 block 0, HTR2A ag 2, APJ agonist -1, CCR6 antagonist 23, EBI2 block 37*, APJ antagonist 7, EBI2 conf 14, EBI2 agonist -2 and bGal counter -13.
Cc1nc2ccccc2c2oc(C(=O)N3CCC(N4CCCCC4)CC3)cc12 was read as CXCR6 block -3, HTR2A ag -2, APJ agonist 0, CCR6 antagonist 5, EBI2 block 27 and APJ antagonist 16.
Screening COc1cc2nc(CN3CCN(S(=O)(=O)c4cc(C)ccc4C)CC3)[nH]c(=O)c2cc1OC returned CXCR6 block 3, HTR2A ag 0, APJ agonist -3, CCR6 antagonist 14, EBI2 block 60*, APJ antagonist 10, EBI2 conf 37, EBI2 agonist 2 and bGal counter 1.
OC[C@@H]1CN(Cc2ccc(F)cc2)C[C@H](n2cnc3c(NC4CC4)ncnc32)O1 was read as CXCR6 block -6, HTR2A ag 0, EBI2 block 65*, EBI2 conf 66*, EBI2 agonist 1 and bGal counter 9.
CC(=O)c1c(C)[nH]c(C(=O)Nc2cccc(S(=O)(=O)N3CCOCC3)c2)c1C was read as CXCR6 block -11, HTR2A ag 1, APJ agonist -1, CCR6 antagonist 19, EBI2 block 0 and APJ antagonist 3.
For COC(=O)/C=C1\SC(=Nc2ccccc2)NC1=O the results were CXCR6 block 8, HTR2A ag -2, APJ agonist -2, CCR6 antagonist 11, EBI2 block 52*, APJ antagonist 15, EBI2 conf 59*, EBI2 agonist -1 and bGal counter -12.
COc1ccccc1C1CCN(C(=O)c2cnn(-c3ccccc3)c2C)CC1 was read as CXCR6 block 4, HTR2A ag 2, APJ agonist -2, CCR6 antagonist 6, EBI2 block 54*, APJ antagonist -1, EBI2 conf 20, EBI2 agonist 2 and bGal counter 7.
For Cc1ccsc1/C=N/N=C/c1sccc1C the results were CXCR6 block -4, HTR2A ag 11, APJ agonist 1, CCR6 antagonist 21, EBI2 block -3 and APJ antagonist 13.
For Cc1ccc(C)c(N2CCN(C(=O)Cn3ncc4c([nH]c5ccc(C)cc54)c3=O)CC2)c1 the results were CXCR6 block 3, HTR2A ag -2, APJ agonist -2, CCR6 antagonist 11, EBI2 block 3 and APJ antagonist -12.
CC(CCc1ccccc1)NC(=O)C(=O)NCCO (configuration not stated) was read as CXCR6 block 7, HTR2A ag 1, APJ agonist -4, CCR6 antagonist -3, EBI2 block -1 and APJ antagonist -9.
COc1ccccc1C1CCN(C(=O)c2ccc(Cl)cc2)CC1 was read as CXCR6 block 7, HTR2A ag -5, APJ agonist 0, CCR6 antagonist 16, EBI2 block 88*, APJ antagonist 6, EBI2 conf 70*, EBI2 agonist 2 and bGal counter 5.
